Published values pooled from the literature.
Each line is one published result; the experiments were not run side by side.
Target: Serine/threonine-protein kinase 4 (STK4, Homo sapiens, UniProt Q13043)
One construct used (Q13043 1-487): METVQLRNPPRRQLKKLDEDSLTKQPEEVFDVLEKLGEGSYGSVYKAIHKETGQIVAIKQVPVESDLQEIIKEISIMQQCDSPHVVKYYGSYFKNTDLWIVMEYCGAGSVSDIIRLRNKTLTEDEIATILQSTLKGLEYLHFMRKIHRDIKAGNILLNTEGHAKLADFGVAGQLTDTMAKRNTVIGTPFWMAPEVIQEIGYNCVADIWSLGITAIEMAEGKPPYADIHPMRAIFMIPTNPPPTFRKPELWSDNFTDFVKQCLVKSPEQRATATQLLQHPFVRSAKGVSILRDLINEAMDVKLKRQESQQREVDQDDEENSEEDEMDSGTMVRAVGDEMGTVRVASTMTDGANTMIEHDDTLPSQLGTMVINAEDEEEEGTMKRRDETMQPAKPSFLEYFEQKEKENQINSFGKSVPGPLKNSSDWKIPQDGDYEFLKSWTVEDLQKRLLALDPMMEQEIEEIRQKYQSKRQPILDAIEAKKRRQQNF

CN(C)c1nccc(-c2cnc3ncccn23)n1  remaining binding (binding; 1 µM): 88%
Cc1c(C(=O)O)cc(-c2ccc(C3CCNCC3)cc2)c2ccc(-c3ccc(C(F)(F)F)cc3)cc12  remaining binding (binding; competition with immobilised ligand; 1 µM): 95%
O=C(NCCCN1CCOCC1)c1ccc(Nc2ncc(Cl)c(-c3ccc(Cl)s3)n2)cc1  remaining binding (binding; competition with immobilised ligand; 1 µM): 90%
CCN1CCN(Cc2ccc(C(=O)Nc3ccc(C)c(Oc4ccc5c(c4)CC(=O)N5)c3)cc2C(F)(F)F)CC1  remaining binding (binding; competition with immobilised ligand; 1 µM): 100%
CC1CCCN1c1nccc(-c2cnn3ncccc23)n1 (centres unmarked)  remaining binding (binding; 1 µM): 98%
CSc1cccnc1N1CCN(Cc2nc3ccccc3[nH]2)CC1  remaining binding (cell-free assay; competition with immobilised ligand; 1 µM): 85%
COc1cnc(Nc2cccc(S(N)(=O)=O)c2)nc1N1CCN(c2ccccc2)C(=O)C1  remaining binding (binding; competition with immobilised ligand; 1 µM): 98%
Cc1c[nH]c2nccc(Oc3c(F)cc(Nc4cc(Cl)nc(N)n4)cc3F)c12  remaining binding (cell-free assay; competition with immobilised ligand; 0.1 µM): 100%
COc1cnc(Nc2cccc(S(N)(=O)=O)c2)nc1N1CCN(c2ccccc2)CC1  remaining binding (binding; competition with immobilised ligand; 1 µM): 100%
N[C@@H]1CCN(c2nccc(-c3cnn4ncccc34)n2)C1  remaining binding (binding; 1 µM): 100%
CNC(=O)c1ccc(Nc2ncc(C(F)(F)F)c(NCc3nccnc3N(C)S(C)(=O)=O)n2)cc1  remaining binding (cell-free assay; competition with immobilised ligand; 0.1 µM): 97%
c1cnn2ncc(-c3ccnc(N4CCC45COC5)n3)c2c1  remaining binding (binding; 1 µM): 89%
O=C(c1ccc(Nc2nccc(-c3cc4ccccc4s3)n2)cc1)N1CCC(N2CCCC2)CC1  remaining binding (binding; competition with immobilised ligand; 1 µM): 100%
O=C(Nc1c[nH]nc1C(=O)NC1CCNCC1)c1cc(F)cc(F)c1  remaining binding (binding; competition with immobilised ligand; 1 µM): 100%
C[C@@H]1CCN(c2nccc(-c3cnn4ncccc34)n2)C1  remaining binding (binding; 1 µM): 85%
CCC(=O)N[C@H]1CC[C@@H](C(=O)N(C)c2ccc(-c3nc4ccccc4o3)cc2)C1  remaining binding (cell-free assay; competition with immobilised ligand; 1 µM): 100%
F[C@@H]1CCN(c2nccc(-c3cnn4ncccc34)n2)C1  remaining binding (binding; 1 µM): 91%
O=C(NCCCC1CCCCC1)c1ccc(CNC(=O)c2cnn(-c3ccccc3)c2C(F)(F)F)cc1  remaining binding (cell-free assay; competition with immobilised ligand; 0.1 µM): 100%
O=C(c1ccc(Nc2ncc(Cl)c(-c3ccc(Cl)s3)n2)cc1)N1CCC(N2CCCC2)CC1  remaining binding (binding; competition with immobilised ligand; 1 µM): 90%
Nc1ncc2c(n1)-c1c([nH]c3ccc(C#CC4CC4)cc13)CCCC2  remaining binding (binding; competition with immobilised ligand; 1 µM): 100%
